Key:
Type in all cases: functional
Mus musculus [1] = experiment: Rotation number in mice was determined at 9 minutes after a dose of 10 mg/Kg
How it was run: (§1)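 Nomura water-wheel test: Swiss inbred mice (5 male, 5 female per group) dosed ip in 1% Tween 80, placed in a water tank with central wheel 1 h later. Wheel rotations counted by photointerrupter on the shaft, read at 9, 12 and 15 min. Mean ± SD vs vehicle controls.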

Mus musculus [2] = experiment: Total number of explored holes in 5 minutes after intraperitoneal administration of 75 mg/Kg in mice
How it was run: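 Hole-board exploration at 65 min after ip dosing (1% Tween 80 vehicle) in Swiss inbred mice, 10 per group (5 male, 5 female). Holes explored counted by infrared detector below the hole lines over 5 min. Mean ± SEM vs vehicle controls, Dunnett t test.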

Mus musculus [3] = experiment: Total number of falls in 100 seconds after intraperitoneal administration of 75 mg/Kg in mice by rotarod test
How it was run: (§2)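 Mice (Swiss inbred, 5 male + 5 female per group) dosed ip in 1% Tween 80; Rota-Rod motor coordination assessed 80 min later. Falls counted over a 100 s observation period. Mean ± SEM vs vehicle controls, Dunnett t test.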

Mus musculus [4] = experiment: Rotation number in mice was determined at 15 minutes after a dose of 10 mg/Kg; how it was run: as §1
Mus musculus [5] = experiment: Rotation number in mice was determined at 12 minutes after a dose of 10 mg/Kg; how it was run: as §1
Mus musculus [6] = experiment: Total number of movements in 5 minutes after intraperitoneal administration of 75 mg/Kg in mice
How it was run: (§3)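 Open-field spontaneous activity 60 min after ip dosing in 1% Tween 80; Swiss inbred mice, 10 per group (5 male, 5 female), placed singly in 19 × 25 cm cages and monitored continuously for 5 min. Total movements as mean ± SEM vs vehicle controls.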

Mus musculus [7] = experiment: Myorelaxant action (time in seconds on the horizontal wire with forelegs) after intraperitoneal administration of 75 mg/Kg in mice by traction test
How it was run: (§4)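 Traction test on Swiss inbred mice, 10 per group (5 male, 5 female), dosed ip in 1% Tween 80; run 70 min after dosing. Time for animals to place hind legs on horizontal wire recorded in seconds. Mean ± SEM vs vehicle-treated controls, Dunnett t test.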

Mus musculus [8] = experiment: Compound at an intraperitoneal dose of 10 mg/Kg was tested for the inhibition of abdominal constriction in mice; conditions: Abdomen, ip
How it was run: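 Swiss inbred mice (25 ± 3 g), 10 per group (5 male, 5 female), given compound ip in 1% Tween 80. Clonidine 0.1 mg/kg po 30 min later, then phenylquinone 3.75 mg/kg ip in 5% aqueous ethanol 20 min after that. Writhing counted by observer over 10 min starting 5 min post-injection; % inhibition relative to controls.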

Mus musculus [9] = experiment: Writhing number was determined against clonidine induced analgesia by the compound at an intraperitoneal dose of 10 mg/Kg in mice
Mus musculus [10] = experiment: Compound was tested for myorelaxant action (time in seconds on the horizontal wire with forelegs) after intraperitoneal administration of 37.5 mg/Kg in mice by traction test; how it was run: as §4
Mus musculus [11] = experiment: Compound was tested for total number of movements in 5 minutes after intraperitoneal administration of 37.5 mg/Kg in mice; how it was run: as §3
Mus musculus [12] = experiment: Compound was tested for total number of falls in 100 seconds after intraperitoneal administration of 37.5 mg/Kg in mice by rotarod test; how it was run: as §2
Mus musculus [13] = experiment: Rotation number in mice was determined at 15 minutes after a dose of 2.5 mg/Kg
How it was run: (§5)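 Nomura water-wheel test in Swiss inbred mice (25 ± 3 g), groups of 10 (5 male, 5 female). Drug given ip in 1% Tween 80, single dose. Mouse placed in a water tank with a central wheel 1 h after dosing. Wheel rotations counted by photointerrupter, read at 9, 12 and 15 min. Mean ± SD versus vehicle controls.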

Mus musculus [14] = experiment: Compound was tested for total number of movements in 5 minutes after intraperitoneal administration of 10 mg/Kg in mice
How it was run: (§6)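 Swiss inbred mice (25 ± 3 g), groups of 10 (5 male, 5 female), given drug ip in 1% Tween 80; vehicle-treated controls. Single sequence per animal: open-field movements counted over 5 min at 60 min, hole-board explorations (infrared counting, 5 min) at 65 min, traction-test wire time at 70 min, Rota-Rod falls over 100 s at 80 min. Mean ± SEM, Dunnett t test.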

Mus musculus [15] = experiment: Rotation number in mice was determined at 12 minutes after a dose of 5 mg/Kg; how it was run: as §5
Mus musculus [16] = experiment: Compound was tested for total number of falls in 100 seconds after intraperitoneal administration of 10 mg/Kg in mice by rotarod test; how it was run: as §6
Mus musculus [17] = experiment: Rotation number in mice was determined at 12 minutes after a dose of 2.5 mg/Kg; how it was run: as §5
Mus musculus [18] = experiment: Rotation number in mice was determined at 15 minutes after a dose of 5 mg/Kg; how it was run: as §5
Mus musculus [19] = experiment: Compound was tested for total number of explored holes in 5 minutes after intraperitoneal administration of 10 mg/Kg in mice; how it was run: as §6
Mus musculus [20] = experiment: Rotation number in mice was determined at 9 minutes after a dose of 5 mg/Kg; how it was run: as §5
Mus musculus [21] = experiment: Compound was tested for myorelaxant action (time in seconds on the horizontal wire with forelegs) after intraperitoneal administration of 10 mg/Kg in mice by traction test; how it was run: as §6
Mus musculus [22] = experiment: Rotation number in mice was determined at 9 minutes after a dose of 2.5 mg/Kg; how it was run: as §5

For `CCN1CC(=O)N2Cc3ccccc3-n3cccc3C2C1` (stereo unspecified), the Rotation number (Mus musculus [1]) was 22, the Exploratory activity (Mus musculus [2]) was 9.8 and the Activity (Mus musculus [3]) was 0.4. For the same compound, the Rotation number (Mus musculus [4]) was 22, the Rotation number (Mus musculus [5]) was 17 and the Spontaneous motor activity (Mus musculus [6]) was 285. For the same compound, the Time (Mus musculus [7]) was 2.1 s.
`O=C1CN(Cc2ccc(F)cc2)CC2c3cccn3-c3ccccc3CN12` (stereo unspecified) was tested, and the Exploratory activity (Mus musculus [2]) was 6, the Activity (Mus musculus [3]) was 1.8 and the Spontaneous motor activity (Mus musculus [6]) was 178. For the same compound, the Time (Mus musculus [7]) was 4.2 s.
Work on `O=C1CN(Cc2ccc(Cl)cc2)CC2c3cccn3-c3ccccc3CN12` (stereo unspecified) yielded an inhibition in vivo at 10 mg/kg (Mus musculus [8]) of 63% and a Writhing number (Mus musculus [9]) of 8.
Compound `O=C1CNCC2c3cccn3-c3ccccc3CN12` (stereo unspecified) has a Rotation number (Mus musculus [1]) of 15, a Rotation number (Mus musculus [4]) of 10 and a Rotation number (Mus musculus [5]) of 17.
`c1ccc2c(c1)CN1CCNCC1c1cccn1-2` (stereo unspecified) was tested, and the Time (Mus musculus [10]) was 4.9 s, the Rotation number (Mus musculus [1]) was 17 and the Rotation number (Mus musculus [4]) was 12. It also gave a Rotation number (Mus musculus [5]) of 10, a Spontaneous motor activity (Mus musculus [11]) of 111 and an Activity (Mus musculus [12]) of 3.
`O=C(c1ccc(Cl)cc1)N1CCN2Cc3ccccc3-n3cccc3C2C1` (stereo unspecified) showed a Rotation number (Mus musculus [1]) of 7, a Rotation number (Mus musculus [4]) of 7 and a Rotation number (Mus musculus [5]) of 6.
Work on `CC(=O)N1CC(=O)N2Cc3ccccc3-n3cccc3C2C1` (stereo unspecified) yielded a Rotation number (Mus musculus [1]) of 54, an Exploratory activity (Mus musculus [2]) of 10.7 and an Activity (Mus musculus [3]) of 1. The Rotation number (Mus musculus [4]) was 49, the Rotation number (Mus musculus [5]) was 57 and the Spontaneous motor activity (Mus musculus [6]) was 121. It also gave a Time (Mus musculus [7]) of 3.5 s.
In the case of `C=CCN1CCN2Cc3ccccc3-n3cccc3C2C1` (stereo unspecified), the Rotation number (Mus musculus [1]) is reported as 16, the Rotation number (Mus musculus [4]) is reported as 14 and the Rotation number (Mus musculus [5]) is reported as 16.
With `O=C1CN(Cc2ccccc2)CC2c3cccn3-c3ccccc3CN12` (stereo unspecified) the Rotation number (Mus musculus [1]) was 45, the Rotation number (Mus musculus [4]) was 31 and the Rotation number (Mus musculus [5]) was 41.
`CCN1CCN2Cc3ccccc3-n3cccc3C2C1` (stereo unspecified) was tested, and the Rotation number (Mus musculus [1]) was 30, the Exploratory activity (Mus musculus [2]) was 7.6 and the Activity (Mus musculus [3]) was 1.1. It also gave a Rotation number (Mus musculus [4]) of 24, a Rotation number (Mus musculus [5]) of 27 and a Spontaneous motor activity (Mus musculus [6]) of 188. It also gave a Time (Mus musculus [7]) of 3.1 s.
In the case of `Clc1ccc(CN2CCN3Cc4ccccc4-n4cccc4C3C2)cc1` (stereo unspecified), the Rotation number (Mus musculus [1]) is reported as 22, the Exploratory activity (Mus musculus [2]) is reported as 9.3 and the Activity (Mus musculus [3]) is reported as 2.1. The Rotation number (Mus musculus [4]) was 11, the Rotation number (Mus musculus [5]) was 14 and the Spontaneous motor activity (Mus musculus [6]) was 142. It also gave a Time (Mus musculus [7]) of 2 s.
`CN1CCN2Cc3ccccc3-n3cccc3C2C1` (stereo unspecified) gave a Rotation number (Mus musculus [1]) of 21, an Exploratory activity (Mus musculus [2]) of 3.8 and an Activity (Mus musculus [3]) of 5. It also gave a Rotation number (Mus musculus [4]) of 11, a Rotation number (Mus musculus [5]) of 16 and a Spontaneous motor activity (Mus musculus [6]) of 96. It also gave a Time (Mus musculus [7]) of 4.4 s.
Compound `CN1CC(=O)N2Cc3ccccc3-n3cccc3C2C1` (stereo unspecified) has a Rotation number (Mus musculus [1]) of 17, an Exploratory activity (Mus musculus [2]) of 13 and an Activity (Mus musculus [3]) of 8.7. The Rotation number (Mus musculus [4]) was 10, the Rotation number (Mus musculus [5]) was 14 and the Spontaneous motor activity (Mus musculus [6]) was 90. It also gave a Time (Mus musculus [7]) of 1 s.
Compound `O=C1NCC(=O)N2Cc3ccccc3-n3cccc3C12` (stereo unspecified) has a Rotation number (Mus musculus [1]) of 18, an Exploratory activity (Mus musculus [2]) of 14.7 and an Activity (Mus musculus [3]) of 2.5. It also gave a Rotation number (Mus musculus [4]) of 11, a Rotation number (Mus musculus [5]) of 15 and a Spontaneous motor activity (Mus musculus [6]) of 247. For the same compound, the Time (Mus musculus [7]) was 5.5 s, the inhibition in vivo at 10 mg/kg (Mus musculus [8]) was 43% and the Writhing number (Mus musculus [9]) was 12.
With `O=C1CC2c3cccn3-c3ccccc3CN2C(=O)CN1` (stereo unspecified) the Rotation number (Mus musculus [1]) was 35, the Exploratory activity (Mus musculus [2]) was 17.2 and the Activity (Mus musculus [3]) was 0.6. The Rotation number (Mus musculus [4]) was 27, the Rotation number (Mus musculus [5]) was 27 and the Spontaneous motor activity (Mus musculus [6]) was 173. For the same compound, the Time (Mus musculus [7]) was 2.3 s.
In the case of `CN(C)CCCN1c2ccccc2CCc2ccccc21` [IMIPRAMINE], the Time (Mus musculus [10]) is reported as 5.7 s, the Rotation number (Mus musculus [1]) is reported as 48 and the Rotation number (Mus musculus [4]) is reported as 36. The Rotation number (Mus musculus [5]) was 40, the Spontaneous motor activity (Mus musculus [11]) was 183 and the Activity (Mus musculus [12]) was 4.8. For the same compound, the inhibition in vivo at 10 mg/kg (Mus musculus [8]) was 100%.
For `CN1CCN2c3ccccc3Cn3cccc3C2C1` (stereo unspecified) [APTAZAPINE], the Rotation number (Mus musculus [13]) was 2, the Spontaneous motor activity (Mus musculus [14]) was 168 and the Rotation number (Mus musculus [15]) was 8. The Activity (Mus musculus [16]) was 5, the Rotation number (Mus musculus [1]) was 8 and the Exploratory activity (Mus musculus [2]) was 0.5. The Rotation number (Mus musculus [17]) was 3, the Activity (Mus musculus [3]) was 6.5 and the Rotation number (Mus musculus [4]) was 2. For the same compound, the Rotation number (Mus musculus [18]) was 2, the Rotation number (Mus musculus [5]) was 5 and the Exploratory activity (Mus musculus [19]) was 8.8. The Spontaneous motor activity (Mus musculus [6]) was 59, the Rotation number (Mus musculus [20]) was 5 and the Time (Mus musculus [7]) was 8.1 s. For the same compound, the Time (Mus musculus [21]) was 2.5 s, the inhibition in vivo at 10 mg/kg (Mus musculus [8]) was 14% and the Writhing number (Mus musculus [9]) was 18. The Rotation number (Mus musculus [22]) was 12.
`CC(=O)N1CCN2Cc3ccccc3-n3cccc3C2C1` (stereo unspecified) showed a Rotation number (Mus musculus [1]) of 21, a Rotation number (Mus musculus [4]) of 17 and a Rotation number (Mus musculus [5]) of 23.
